Our source for the Na and V values is ChEMBL document CHEMBL1125330, “N-substituted pyrazino[2,3-c][1,2,6]thiadiazine 2,2-dioxides. A new class of diuretics” (J Med Chem, 1992).

Structures are written as SMILES.

Common to all, as to settings: in vivo
For data set [1], the species on record is Rattus norvegicus. The data set is described as follows: Mean sodium excretion in rats (Control/Drug treatment value); value 0.41/2.06. It counts as ADME, organism-based.
The species named for data set [2] is Rattus norvegicus. The data set is described as follows: Mean urinary output in rats (Control/Drug treatment value); value 22.8/35.1. It counts as ADME, organism-based, Urine. The method in brief: (§1)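 Water-loaded male Sprague-Dawley rats (HC/CFY, 175-200 g), eight per group, deprived of food and water 18 h. Single oral gavage of 20-25 mg/kg (some 10 mg/kg) in 1% CMC/0.1% Tween 80, then distilled water 2.5 mL/100 g bw po. Cumulative urine over 6 h in metabolic cages; mean mL/6 h/kg bw vs vehicle group.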

The species entered for data set [3] is Rattus norvegicus. The data set is described as follows: Mean sodium excretion in rats (Control/Drug treatment value); value 0.44/2.68. The format is ADME, organism-based.
For data set [4], the species on record is Rattus norvegicus. Kind of data set: Mean urinary output in rats (Control/Drug treatment value); value 26.1/45.7. It counts as ADME, organism-based, Urine. The method in brief: as §1

`CCCN1c2nc(CC)c(C)nc2C(N)=NS1(=O)=O` displayed a Na in the data set filed under Rattus norvegicus [1] of 5. This compound also yielded a V in the data set listed under Rattus norvegicus [2] of 1.5.

In the case of `CCCN1c2nc(C)c(C)nc2C(N)=NS1(=O)=O`, the Na in the data set filed under Rattus norvegicus [3] is 6.1. The compound further displayed a V in the data set filed under Rattus norvegicus [4] of 1.8.
